Assay results as given in ChEMBL document CHEMBL1150427, “Hybrids of 1-deoxynojirimycin and aryl-1,2,3-triazoles and biological studies related to angiogenesis” (Bioorg Med Chem, 2008).
Activity calls are given as the source filed them. The calls are words filed in the database; no cut-off is given here.

Key:
BAEC [1] = experiment: Inhibition of cyclin D1 expression in BAEC at 100 uM after 24 hrs by Western blot; type: functional, cell-based; conditions: Bos taurus
Method in brief: (§1)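 BAECs were treated at 0, 100 or 200 µM for 24 h, then lysed in RIPA buffer with protease inhibitors. Protein was quantified by micro-BCA. Lysates were separated by SDS–PAGE and transferred to PVDF, then probed overnight at 4 °C with antibodies to cyclin D1, ERK, phospho-ERK and β-actin (loading control). Detection used HRP secondaries and ECL. Experiments were repeated at least twice.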

BAEC [2] = experiment: Inhibition of ERK1/2 levels in BAEC at 100 uM after 24 hrs by Western blot; type: functional, cell-based; conditions: Bos taurus; method in brief: as §1
Bos taurus [3] = species: Bos taurus; experiment: Inhibition of ERK1/2 phosphorylation in BAEC at 100 uM after 24 hrs by Western blot; method in brief: as §1
BAEC [4] = experiment: Inhibition of angiogenesis in BAEC assessed as inhibition of endothelial tube formation at 0.2 mM after 24 hrs; type: functional; conditions: Bos taurus
Method in brief: (§2)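 BAECs were pretreated with compound for 24 h, then resuspended at 3×10⁴ cells/0.1 ml in RPMI 1640 with 10 ng/ml bFGF plus compound; controls received bFGF alone. Cells were layered on polymerised growth-factor-reduced Matrigel and incubated for 8 h at 37 °C in 5% CO₂. Tubes were counted by light microscopy in at least five fields and averaged. Each compound was tested at least twice.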

BAEC [5] = experiment: Decrease in FITC-labeled phytohemagglutininin-L binding to BAEC at 50 uM after 24 hrs by flow cytometer; type: functional, cell-based; conditions: Bos taurus
Method in brief: (§3)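 Cultured BAECs were exposed to compound (50 µM) for 24 h, harvested and washed in DPBS. About 5×10⁵ cells were incubated in DPBS/1% BSA with 2 µg/mL FITC-labelled Con A or L-PHA for 1 h at 4 °C, washed twice, and fluorescence histograms were recorded by FACS. Each experiment was done at least twice.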

[6] = Cell cycle arrest in BAEC assessed as accumulation at S phase at 200 uM after 24 hrs by flow cytometer relative to control; type: functional, cell-based; conditions: Bos taurus
Method in brief: (§4)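 BAECs were seeded overnight in RPMI 1640 with 10% FBS, then exposed to compound for 24 h with a DMSO control. Cells were trypsinised, washed in DPBS and fixed in 70% ethanol at −20 °C for at least 2 h. They were treated with 200 µg/ml RNase A at 25 °C for 30 min, then stained with 50 µg/ml propidium iodide at 4 °C for 30 min. DNA content of 10,000 nuclei was read by flow cytometry, and G0/G1, S and G2/M percentages were derived. Each experiment was run at least twice.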

[7] = (§5) Inhibition of Bacillus stearothermophilus alpha glucosidase; parameters: species or system Geobacillus stearothermophilus
BAEC [8] = experiment: Inhibition of ERK1/2 levels in BAEC at 200 uM after 24 hrs by Western blot; type: functional, cell-based; conditions: Bos taurus; method in brief: as §1
[9] = Cell cycle arrest in BAEC assessed as accumulation at G2/M phase at 200 uM after 24 hrs by flow cytometer relative to control; type: functional, cell-based; conditions: Bos taurus; method in brief: as §4
BAEC [10] = experiment: Inhibition of cyclin D1 expression in BAEC at 200 uM after 24 hrs by Western blot; type: functional, cell-based; conditions: Bos taurus; method in brief: as §1
BAEC [11] = experiment: Inhibition of angiogenesis in BAEC assessed as inhibition of endothelial tube formation at 0.1 mM after 24 hrs; type: functional; conditions: Bos taurus; method in brief: as §2
BAEC [12] = experiment: Inhibition of stress fiber assembly in BAEC by fluorescence staining with FITC phalloidin; type: functional, cell-based; conditions: Bos taurus
Method in brief: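 BAECs were grown overnight on glass coverslips, then exposed to compound for 24 h. Cells were fixed in 4% paraformaldehyde, permeabilised with 0.1% Triton X-100 and blocked with 1% BSA. F-actin was stained with FITC-phalloidin (2 µg/ml, 30 min) and imaged by confocal microscopy at 40× oil. Experiments were repeated at least twice.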

BAEC [13] = experiment: Increase in FITC-labeled concanavalin A binding to BAEC at 50 uM after 24 hrs by flow cytometer; type: functional; conditions: Bos taurus; method in brief: as §3
Bos taurus [14] = species: Bos taurus; experiment: Inhibition of ERK1/2 phosphorylation in BAEC at 200 uM after 24 hrs by Western blot; method in brief: as §1
[15] = Cell cycle arrest in BAEC assessed as accumulation at G0/G1 phase at 200 uM after 24 hrs by flow cytometer relative to control; type: functional, cell-based; conditions: Bos taurus; method in brief: as §4
BAEC [16] = experiment: Effect on cell cycle of BAEC assessed as induction of G1 phase arrest at 200 uM after 24 hrs by flow cytometer relative to control; type: functional, cell-based; conditions: Bos taurus; method in brief: as §4
[17] = Growth inhibition of BAEC after 48 hrs by MTT assay; parameters: species or system Bos taurus; conditions: cattle
Method in brief: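 BAECs (3×10³ per well) were seeded overnight in RPMI 1640 with 10% FBS, then given compounds at 10⁻⁶–10⁻³ M for 48 h. MTT was added to a final 0.5 mg/mL for 3 h at 37 °C. Formazan was dissolved in DMSO and read at 570 nm. Samples were run in quadruplicate, with at least two independent experiments.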

[18] = system: Geobacillus stearothermophilus; experiment: as §5

Compound	Activity (BAEC [5])	IC50 [7]	Activity (BAEC [13])	Activity (BAEC [4])	other results
OC[C@@H]1[C@@H](O)[C@H](O)[C@@H](O)CN1CCCCOc1cccc(-c2cnn[nH]2)c1	inactive	6.07 µM	Active	inactive	
COc1cccc(-c2cnn[nH]2)c1				inactive	Activity [18]: inactive

More lines, main results first:

Activity (BAEC [5])	IC50 [7]	Activity (BAEC [13])	Compound	Activity (BAEC [4])	other results
inactive	1.15 µM	Active	OC[C@@H]1[C@@H](O)[C@H](O)[C@@H](O)CN1CCCCCCCCOc1cccc(-c2cnn[nH]2)c1	Active	Activity (BAEC [1]): Active; Activity (BAEC [2]): inactive; Activity (Bos taurus [3]): inactive; Activity [6]: 3.9%; Activity (BAEC [8]): inactive; Activity [9]: 6.2%; Activity (BAEC [10]): Active; Activity (BAEC [11]): inactive; Activity (BAEC [12]): Active; Activity (Bos taurus [14]): inactive; Activity [15]: 87.6%; Activity (BAEC [16]): Active
inactive	2.41 µM	Active	OC[C@@H]1[C@@H](O)[C@H](O)[C@@H](O)CN1CCCCCCOc1cccc(-c2cnn[nH]2)c1	inactive	
inactive	1.67 µM	Active	OC[C@H]1NC[C@H](O)[C@@H](O)[C@@H]1O [DUVOGLUSTAT]	inactive	Activity [17]: Not Active
